# Screening data deposited in PubChem BioAssay by Sanford-Burnham Center for Chemical Genomics.
# Most compounds without a hit are left out; they make up all but 2.9% or so of the library.
# SENP1 inh = blocks the human SENP1 SUMO protease catalytic domain; recombinant SENP1 catalytic domain, CyPet-SUMO1-YPet FRET cleavage; inhibition, % at 10 µM; 360,000 tested, 0.21% active; Q9P0U3;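 active = inhibition at least 30% at 10 µM, raw YFP signal under a set limit, fluorescence ratio 0.5 to 1.5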;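 note: 0% = enzyme with DMSO and 100% = no enzyme wells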
#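 material = recombinant human SENP1 catalytic domain, His6-tagged | quantity = 20 pM enzyme | reagent = 25 nM SUMO1 FRET substrate | compound dosing = 10 µM single point, 0.5% DMSO | timing = 50 min enzyme reaction, room temperature, light-protected | detection = FRET, CFP and YFP emission | control set = no-enzyme low, enzyme-DMSO high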
# SENP8 block-1 = blocks the human protease SENP8. Q96LD8. purified SENP8, Z-RLRGG-aminoluciferin cleavage, luminescence. inhibition, % at 10 µM. 330,000 tested, 1.2% active; in the data active = inhibition above about 50%
# SENP8 block-2 = SENP8 (human) protease inhibition. AID 602440. inhibition, % at 20 µM. 360,000 tested, 0.64% active. Q96LD8. recombinant SENP8, Nedd8 substrate fluorescence; in the data active = inhibition mostly above about 40%, no sharp cut-off; inactive = mostly below about 27%
# SENP7 inh = SENP7 protease inhibition; recombinant SENP7, Z-RLRGG-aminoluciferin luminescence, 40 min; inhibition, % at 5 µM; 330,000 tested, 1.5% active;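 active = inhibition above about 50% at the single test dose, limit read from the data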;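 note: plate controls were DMSO with enzyme for no effect and no enzyme buffer wells for full effect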
# Target sequence (Q9BQF6 706-1050 limits assumed): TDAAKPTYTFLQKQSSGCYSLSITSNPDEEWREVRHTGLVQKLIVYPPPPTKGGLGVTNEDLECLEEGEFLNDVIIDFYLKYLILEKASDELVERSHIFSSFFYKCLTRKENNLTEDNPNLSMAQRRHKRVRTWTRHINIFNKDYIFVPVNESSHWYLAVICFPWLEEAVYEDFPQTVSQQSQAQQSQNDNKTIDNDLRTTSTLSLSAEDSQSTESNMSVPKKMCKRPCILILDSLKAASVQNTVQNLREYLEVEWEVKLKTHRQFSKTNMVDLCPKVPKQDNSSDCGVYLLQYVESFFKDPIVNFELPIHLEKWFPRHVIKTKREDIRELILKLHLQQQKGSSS
# SENP6 inh = SENP6 protease inhibition; Q9GZR1; Recombinant SENP6 catalytic domain, aminoluciferin luminescence; inhibition, % at 10 µM; 330,000 tested, 1.8% active; AID 2599;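 active = inhibition above about 50% at the single tested dose, limit read from the data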;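 note: plate controls were DMSO wells with enzyme for no effect and DMSO wells lacking enzyme for full effect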
# Apaf-1 inh = blocks human Apaf-1 apoptosome activity | O14727 | reconstituted apoptosome caspase-3 activity, DEVD-Rh110 fluorescence | inhibition, % at 20 µM | 330,000 tested, 0.71% active | AID 489030; active = inhibition of at least 40% at 20 µM;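 note: plate controls were DMSO wells for no effect and DEVD-CHO caspase inhibitor wells for full effect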
#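 Medium: Hepes buffer, pH 7.5 / System: biochemical Apaf-1 apoptosome reconstitution / Measured by: Rh110 fluorescence, excitation 480 nm, emission 540 nm / Times: compound with Apaf-1, dATP, procaspase-3 30 min, then 50 min reaction, room temperature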
# SENP8 conf = confirmation of human SENP8 protease inhibitors. inhibition, % at 12.5 µM. shares compounds with SENP7 inh. Recombinant SENP8, Z-RLRGG-aminoluciferin luminescence, 60 min. 6,200 tested, 40% active;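 active = mean inhibition across replicates above about 50%, limit read from the data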
# SENP6 conf = confirmation of human SENP6 protease inhibitors; shares compounds with SENP7 inh; recombinant SENP6, Z-RLRGG-aminoluciferin luminescence; inhibition, % at 12.5 µM; 6,200 tested, 58% active
# SENP7 confirm = confirmation of human SENP7 protease inhibitors; shares compounds with SENP7 inh; recombinant SENP7, Z-RLRGG-aminoluciferin luminescence, 40 min; inhibition, % at 12.5 µM; 6,200 tested, 69% active; AID 488917
# Casp3 SENP sel = selectivity test for SENP inhibitors: human caspase-3 inhibition. shares compounds with SENP7 inh. purified caspase-3, Z-DEVD-aminoluciferin luminescence, 60 min. inhibition, % at 12.5 µM. 6,200 tested, 60% active. AID 488918;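 active = mean inhibition above about 50%, limit read from the data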;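 note: plate controls were enzyme with DMSO for no effect and wells without caspase-3 for full effect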
# Target sequence (P42574 28-227 limits assumed): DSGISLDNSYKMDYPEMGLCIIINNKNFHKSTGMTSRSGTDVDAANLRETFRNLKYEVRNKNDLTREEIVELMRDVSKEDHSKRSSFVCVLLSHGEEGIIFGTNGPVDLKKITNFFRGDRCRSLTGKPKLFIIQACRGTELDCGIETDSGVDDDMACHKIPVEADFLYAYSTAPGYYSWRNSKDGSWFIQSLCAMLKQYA
# Luc interf = interferes with luciferase luminescence in SENP counter-screen; Pre-incubated SENP8/Z-RLRGG-aminoluciferin, luciferase luminescence interference; inhibition, % at 12.5 µM; 6,200 tested, 39% active; shares compounds with SENP7 inh;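 active = mean inhibition above about 50% when retested at one dose, limit read from the data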;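 note: plate controls were DMSO wells with completed reaction for no effect and substrate without enzyme for full effect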
# * = called active by the depositor; i = inactive; . = no result shown.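 Rule for the calls, unless noted: active = mean inhibition above about 50% in the one-dose retest (limit read from the data); inactive = the rest.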
SMILES,SENP1 inh,SENP8 block-1,SENP8 block-2,SENP7 inh,SENP6 inh,Apaf-1 inh,SENP8 conf,SENP6 conf,SENP7 confirm,Casp3 SENP sel,Luc interf
Fc1ccc(-n2nnc(-c3cnc4ccccc4c3)n2)cc1,-2,80*,12,96*,93*,12,65*,67*,26,61*,33
c1ccc(-c2cn3ccccc3n2)cc1,-2,.,-442,.,.,.,.,.,.,.,.
CCNC(=O)C1(C)CCCN(C(=O)C2(c3ccc(Cl)cc3)CCCC2)C1 (centres undefined),1,.,8,.,.,.,.,.,.,.,.
O=C(NC1CCCCC1)C(c1ccnc2ccccc12)n1c(=O)c(-c2ccccc2)nc2ccccc21 (centres undefined),-3,.,-429,.,.,.,.,.,.,.,.
O=C1/C(=C/c2ccc(O)cc2)COc2ccccc21,5,83*,-10,93*,95*,9,94*,90*,94*,66*,89*
O=S(=O)(/N=C(/c1ccccc1)N1CCOCC1)c1ccc(F)cc1F,2,-8,18,-2,-11,7,.,.,.,.,.
CC(C)c1ccc(/C=N/NC(=O)c2ccccn2)cc1,1,79*,14,80*,86*,-1,71*,84*,98*,89*,38
O=c1oc2c(O)cccc2cc1-c1nc2ccccc2[nH]1,-24,1,-287,96*,93*,-8,31,85*,36,39,14
CN(C(=O)c1ccc(NC(=O)Cc2ccc(NC(=O)C3CCN(S(=O)(=O)c4cccc([N+](=O)[O-])c4)CC3)cc2)cc1)C1CCCC1,5,.,6,.,.,.,.,.,.,.,.
Cc1sc(NC(=S)Nc2ccc(F)cc2)c(C(N)=O)c1C,-6,.,-7,.,.,.,.,.,.,.,.
COc1ccc(N=CC2=C(O)c3ccccc3C2=O)c(OC)c1,6,95*,50*,99*,90*,1,53*,96*,102*,88*,3
COc1cccc(-c2noc(-c3ccc4c(c3)OCO4)n2)c1,11,89*,-10,101*,92*,-10,90*,88*,95*,92*,14
O=C(N/N=C/c1cccc([N+](=O)[O-])c1)c1nc2ccccc2c(=O)[nH]1,0,7,16,5,-4,-11,.,.,.,.,.
CSc1nc(O)c(N=Nc2ccc(F)cc2F)c(=O)[nH]1,4,81*,16,87*,91*,1,83*,86*,96*,93*,53*
COCCN1C[C@@H](CO)O[C@@H](n2cnc3c(NCCCO)ncnc32)C1,3,.,11,.,.,.,.,.,.,.,.
Cc1cccc2c1Sc1ccc(Cl)cc1CC2N1CCNCC1 (centres undefined),.,-36,.,12,-40,24,.,.,.,.,.
Cc1cc(N2CCN(C(=O)c3ccco3)CC2)c2ccccc2n1,-2,-2,8,-4,-25,-6,.,.,.,.,.
COc1cccc(/C=N/NC(=O)c2cccs2)c1,-2,34,1,62*,55*,-3,54*,50*,84*,71*,64*
O=C1C=C(OCCCl)CC(c2cccc(Cl)c2)O1 (centres undefined),1,.,21,.,.,.,.,.,.,.,.
CC(C)c1ccc2oc3nc(N)c(C(=O)O)cc3c(=O)c2c1,.,96*,.,101*,97*,1,98*,99*,102*,97*,91*
O=C(O)c1ccc(CSc2nc3ccccc3o2)cc1,0,54*,13,30,75*,5,66*,64*,86*,83*,70*
CCOC(=O)c1sc(=NC(=O)c2ccccc2Br)n(C)c1C,3,-11,-69,8,-16,-5,.,.,.,.,.
CC(C)COc1ccc(C(=O)Nc2sc3c(c2C(=O)O)CC(C)(C)OC3)cc1,1,28,-373,-1,30,10,.,.,.,.,.
O=C(C=Cc1ccccc1)Nc1ccccc1,1,.,-1,.,.,.,.,.,.,.,.
CCOc1ccc(C(=O)Nc2nc(C)c(C(=O)OC)s2)cc1,-3,43,-113,92*,54*,-12,31,30,36,50,12
SMILES,SENP1 inh,SENP8 block-1,SENP8 block-2,SENP7 inh,SENP6 inh,Apaf-1 inh,SENP8 conf,SENP6 conf,SENP7 confirm,Casp3 SENP sel,Luc interf
CCOC(=O)Cc1csc(N/N=C\c2ccccc2OC)n1,-15,26,-188,45,68*,19,58*,54*,79*,42,55*
Cc1c(N=Cc2nc3ccccc3n2C)c(=O)n(-c2ccccc2)n1C,1,51*,26,83*,46,6,58*,80*,99*,97*,12
Cc1ccnc(NC(=O)COc2ccc3c(c2)CCC3)c1,1,94*,7,94*,82*,11,87*,86*,98*,91*,84*
Cc1c(NC(=O)c2cccs2)cccc1NC(=O)c1cccs1,3,-4,-5,14,-3,4,.,.,.,.,.
Cc1cc(=O)[nH]c(N/N=C/c2c(C)nn(-c3ccccc3)c2Cl)n1,0,0,30,-4,6,-23,.,.,.,.,.
COc1cc(/C=C/c2nc3ccccc3c(=O)[nH]2)ccc1O,5,.,i,.,.,.,.,.,.,.,.
CCCNC(C)C(=O)Nc1c(C)csc1C(=O)OC (centres undefined),2,8,4,9,3,-7,.,.,.,.,.
CSCCC(NC(C)=O)C(=O)Oc1ccc2c3c(c(=O)oc2c1)CCCC3 (centres undefined),-134,.,-283,.,.,.,.,.,.,.,.
CSCCC(NC(=O)c1ccccc1Cl)C(=O)NCCc1ccccn1 (centres undefined),0,2,8,8,5,-6,.,.,.,.,.
Cc1cc(C)c(S(=O)(=O)Nc2ccc(C(=O)O)cc2)cc1S(=O)(=O)Nc1ccc(C(=O)O)cc1,2,4,10,-3,-3,-2,.,.,.,.,.
CCCc1cc(=O)[nH]c(SCC(=O)Nc2cccc(S(=O)(=O)N3CCCCC3)c2)n1,2,-7,5,1,4,12,.,.,.,.,.
Cc1nc(-c2ccc(NC(=O)c3ccccc3)cc2)cs1,1,94*,4,97*,97*,1,87*,97*,101*,96*,83*
Cc1cc(C(=O)COC(=O)c2n[nH]c3ccccc23)c(C)n1CC1CCCO1 (centres undefined),0,87*,21,13,86*,17,47,92*,99*,90*,77*
COc1ccc(-c2cc(-c3ccccc3O)[nH]n2)cc1,2,92*,29,94*,97*,10,96*,97*,102*,78*,94*
O=C1NC(=S)S/C1=C\c1coc2ccc(O)cc2c1=O,1,60*,18,4,81*,-7,7,69*,44,37,74*
